Data set [1] deals with Rattus norvegicus. Put plainly: Biodistribution in Sprague-Dawley rat bladder at 3.2 to 18.6 MBq, iv after 90 mins by micro PET analysis. Type of data set: ADME, organism-based, Urinary bladder. The conditions noted are these: in vivo, 1.5 h. In outline:
(§1)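 Male Sprague-Dawley rats (235-310 g) under isoflurane got 18F radiotracer (3.2-18.6 MBq) by tail-vein catheter, n = 2. Dynamic microPET scan for 90 min, then ex vivo tissue counting at 90 min post-injection. Values are %ID/g ± SEM.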

The test system of another data set is Intestine. Description: Biodistribution in Sprague-Dawley rat intestine at 3.2 to 18.6 MBq, iv after 90 mins by micro PET analysis. Particulars: in vivo, 1.5 h. It is filed as ADME, organism-based. The method, boiled down: as §1
Data set [2] relates to Liver. Description: Biodistribution in Sprague-Dawley rat liver at 3.2 to 18.6 MBq, iv after 90 mins by micro PET analysis. It is filed as ADME, organism-based. Particulars: in vivo, 1.5 h. In outline:
as §1

In the next data set the test system is Brain. Description: Biodistribution in Sprague-Dawley rat brain at 3.2 to 18.6 MBq, iv after 90 mins by micro PET analysis. The conditions noted are these: in vivo, 1.5 h. It is filed as ADME, organism-based. In outline:
as §1

The test system of the next data set is Kidney. Put plainly: Biodistribution in Sprague-Dawley rat kidney at 3.2 to 18.6 MBq, iv after 90 mins by micro PET analysis. Type of data set: ADME, organism-based. Particulars: in vivo, 1.5 h. The method, boiled down: as §1
The next data set concerns Thymus. Description: Biodistribution in Sprague-Dawley rat thymus at 3.2 to 18.6 MBq, iv after 90 mins by micro PET analysis. Type of data set: ADME, organism-based. The conditions noted are these: in vivo, 1.5 h. In outline: as §1
The nature of data set [3]: Biodistribution in Sprague-Dawley rat urine at 3.2 to 18.6 MBq, iv after 90 mins by micro PET analysis. It is filed as ADME, organism-based. The conditions noted are these: in vivo, 1.5 h. In outline:
as §1

Data set [4] is described as follows: Metabolic stability in Sprague-Dawley rat plasma assessed as half life by radio thin layer chromatography analysis. Type of data set: ADME, cell-free. In outline: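 Anesthetized male Sprague-Dawley rats (235-330 g) given radiotracer (3.2-15.1 MBq). Femoral arterial blood was sampled over 90 min and plasma gamma-counted. Plasma was diluted with acetonitrile, centrifuged and run on silica radio-TLC with cold reference, giving parent and radiometabolite fractions.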

The next data set relates to Spleen. Description: Biodistribution in Sprague-Dawley rat spleen at 3.2 to 18.6 MBq, iv after 90 mins by micro PET analysis. Type of data set: ADME, organism-based. Particulars: in vivo, 1.5 h. In outline:
as §1

The subject of another data set is Muscle tissue. Description: Biodistribution in Sprague-Dawley rat muscle at 3.2 to 18.6 MBq, iv after 90 mins by micro PET analysis. It is filed as ADME, organism-based. Particulars: in vivo, 1.5 h. The method, boiled down: as §1
Data set [5] can be described thus: Biodistribution in Sprague-Dawley rat fat at 3.2 to 18.6 MBq, iv after 90 mins by micro PET analysis. It is filed as ADME, organism-based, Adipose tissue. Particulars: in vivo, 1.5 h. The method, boiled down: as §1
Data set [6] deals with Rattus norvegicus. Put plainly: Biodistribution in Sprague-Dawley rat cartilage at 3.2 to 18.6 MBq, iv after 90 mins by micro PET analysis. Type of data set: ADME, organism-based, Cartilage tissue. Particulars: in vivo, 1.5 h. In outline: as §1
A further data set has as its system Heart. Put plainly: Biodistribution in Sprague-Dawley rat heart at 3.2 to 18.6 MBq, iv after 90 mins by micro PET analysis. The conditions noted are these: in vivo, 1.5 h. Type of data set: ADME, organism-based. The method, boiled down: as §1
In the next data set the test system is Lung. Put plainly: Biodistribution in Sprague-Dawley rat lung at 3.2 to 18.6 MBq, iv after 90 mins by micro PET analysis. The conditions noted are these: in vivo, 1.5 h. Type of data set: ADME, organism-based. The method, boiled down:
as §1

The subject of another data set is Bone. Put plainly: Biodistribution in Sprague-Dawley rat bone at 3.2 to 18.6 MBq, iv after 90 mins by micro PET analysis. The conditions noted are these: in vivo, 1.5 h. It is filed as ADME, organism-based, Bone element. In outline: as §1
The next data set relates to Pancreas. Description: Biodistribution in Sprague-Dawley rat pancreas at 3.2 to 18.6 MBq, iv after 90 mins by micro PET analysis. The conditions noted are these: in vivo, 1.5 h. Type of data set: ADME, organism-based. The method, boiled down:
as §1

In data set [7] the test system is Liver. Put plainly: Metabolic stability of the compound in rat liver homogenate after 30 mins. Type of data set: ADME, tissue-based. The conditions noted are these: tissue homogenate, 0.5 h. In outline:
(§2)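 Rat plasma or liver homogenate (0.450 mL) spiked with ligand at 5-200 mg/L. Samples were deproteinized with acetonitrile immediately or after 30 min at 37 °C, then analysed by HPLC in triplicate injections.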

Data set [8] has as its target T1, Glutamate NMDA receptor; GRIN1/GRIN2B (Homo sapiens, UniProt Q05586+Q13224). Description: Antagonist activity against NR1a/NR2B receptor transfected in human HEK293 cells assessed as inhibition of NMDA-induced Ca2+ influx. Type of data set: functional, cell-based.
For data set [9], the target named is Glutamate NMDA receptor; GRIN1/GRIN2A (Homo sapiens) (UniProt Q05586+Q12879). Put plainly: Antagonist activity against NR1a/NR2A receptor transfected in human HEK293 cells assessed as inhibition of NMDA-induced Ca2+ influx at 10 uM. Type of data set: functional, cell-based. The method, boiled down: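 HEK293 cells co-transfected 1:1 with NR1-1a plus NR2A-GFP or NR2B-GFP, D-APV (100 µM) after transfection, used at 24 h. Cells loaded with Fura-2/AM 45 min at 37 °C, then held in HBBSS with glycine, pH 7.45, at room temperature under perfusion. NMDA 100 µM for 30 s; ligands applied 60 s before and during.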

For data set [10], the system named is Plasma. Put plainly: Metabolic stability of the compound in rat plasma after 30 mins. The conditions noted are these: 0.5 h. Type of data set: ADME, cell-free. In outline: as §2
Data set [11] has as its target Voltage-gated inwardly rectifying potassium channel KCNH2 (Homo sapiens, UniProt Q12809). Description: Inhibition of human ERG potassium channel.
A short description of data set [12]: Inhibition of alpha-adrenergic receptor.
The subject of a further data set is Mus musculus. Put plainly: Analgesic activity in po dosed mouse assessed as licking behavior measured after 20 to 25 mins by formalin test. The conditions noted are these: Mus musculus, po; read-out: ED50. Type of data set: functional, organism-based.
Data set [13] deals with T1, Glutamate NMDA receptor; GRIN1/GRIN2B. Description: Displacement of [3H]-Ro-256981 from recombinant NR1/NR2B receptor. Type of data set: protein-complex assay. On the technique in general: In a radioligand displacement assay an active substance lowers the binding of a labelled ligand.
Data set [14] has the same target. Put plainly: Antagonist activity at human NR1a/NR2B receptor expressed in mouse fibroblast LMTK cells assessed as inhibition of Glu/Gly induced Ca2+ influx. Type of data set: functional, cell-based.
Data set [15] in a line: Metabolic stability in Sprague-Dawley rat assessed as unmetabolized parent compound in urine at 10 mg/kg, iv after 1 hr by MS/MS analysis. Particulars: in vivo. Also noted: dose 10 mg/kg, route intravenous. It is filed as ADME, organism-based. In outline: (§3)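 Two anesthetized male Sprague-Dawley rats got 10 mg/kg in sterile water by tail vein; two controls got sterile water at 1 mL/kg. Rats were kept awake 1 h, then decapitated. Plasma and urine went to LC-MS/MS, full scans compared with control.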

For data set [16], the system named is Plasma. Put plainly: Metabolic stability in Sprague-Dawley rat assessed as unmetabolized parent compound in plasma at 10 mg/kg, iv after 1 hr by MS/MS analysis. Type of data set: ADME, organism-based. Further details: dose 10 mg/kg, route intravenous. Particulars: in vivo. The method, boiled down:
as §3

Structures are written as SMILES.

T1 sequence (Q13224 whole entry, other chains not shown, the tested form may be a part): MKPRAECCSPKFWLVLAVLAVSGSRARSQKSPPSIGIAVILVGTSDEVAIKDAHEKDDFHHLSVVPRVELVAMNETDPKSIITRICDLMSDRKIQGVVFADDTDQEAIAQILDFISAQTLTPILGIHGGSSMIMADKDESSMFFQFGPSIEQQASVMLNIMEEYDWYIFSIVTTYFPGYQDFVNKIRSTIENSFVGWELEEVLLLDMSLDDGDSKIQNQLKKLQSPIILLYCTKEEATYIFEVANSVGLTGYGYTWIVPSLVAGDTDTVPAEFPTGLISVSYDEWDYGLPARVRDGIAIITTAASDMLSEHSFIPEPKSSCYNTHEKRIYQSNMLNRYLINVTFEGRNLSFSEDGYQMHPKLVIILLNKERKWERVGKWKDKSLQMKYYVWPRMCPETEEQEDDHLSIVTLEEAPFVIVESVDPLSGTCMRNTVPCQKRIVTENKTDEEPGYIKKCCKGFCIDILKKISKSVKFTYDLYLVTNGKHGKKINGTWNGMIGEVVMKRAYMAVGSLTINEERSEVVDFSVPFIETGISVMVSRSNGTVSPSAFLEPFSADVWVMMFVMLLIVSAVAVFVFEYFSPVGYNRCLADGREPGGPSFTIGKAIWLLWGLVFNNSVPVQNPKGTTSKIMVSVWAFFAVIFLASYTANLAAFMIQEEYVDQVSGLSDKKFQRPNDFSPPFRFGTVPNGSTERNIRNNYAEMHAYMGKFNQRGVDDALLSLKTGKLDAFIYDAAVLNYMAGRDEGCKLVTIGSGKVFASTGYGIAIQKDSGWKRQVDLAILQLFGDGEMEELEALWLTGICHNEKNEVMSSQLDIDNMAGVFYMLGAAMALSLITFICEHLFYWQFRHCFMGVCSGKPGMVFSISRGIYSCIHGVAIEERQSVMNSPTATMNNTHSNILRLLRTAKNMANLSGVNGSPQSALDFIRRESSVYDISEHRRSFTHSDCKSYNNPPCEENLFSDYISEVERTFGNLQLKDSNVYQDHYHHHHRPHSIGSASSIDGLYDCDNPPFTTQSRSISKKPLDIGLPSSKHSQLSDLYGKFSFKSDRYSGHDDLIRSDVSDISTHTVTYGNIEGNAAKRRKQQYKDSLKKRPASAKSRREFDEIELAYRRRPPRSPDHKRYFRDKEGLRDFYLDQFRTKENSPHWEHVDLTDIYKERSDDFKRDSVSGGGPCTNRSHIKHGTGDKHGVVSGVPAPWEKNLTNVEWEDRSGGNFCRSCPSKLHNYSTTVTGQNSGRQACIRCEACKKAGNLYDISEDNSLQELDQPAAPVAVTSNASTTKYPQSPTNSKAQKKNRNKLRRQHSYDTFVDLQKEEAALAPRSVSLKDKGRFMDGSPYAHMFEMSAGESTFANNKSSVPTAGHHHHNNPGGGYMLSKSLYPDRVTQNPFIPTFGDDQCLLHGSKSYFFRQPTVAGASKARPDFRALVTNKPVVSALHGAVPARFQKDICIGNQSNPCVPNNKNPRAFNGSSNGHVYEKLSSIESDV
Chain of Voltage-gated inwardly rectifying potassium channel KCNH2 (Q12809 whole entry): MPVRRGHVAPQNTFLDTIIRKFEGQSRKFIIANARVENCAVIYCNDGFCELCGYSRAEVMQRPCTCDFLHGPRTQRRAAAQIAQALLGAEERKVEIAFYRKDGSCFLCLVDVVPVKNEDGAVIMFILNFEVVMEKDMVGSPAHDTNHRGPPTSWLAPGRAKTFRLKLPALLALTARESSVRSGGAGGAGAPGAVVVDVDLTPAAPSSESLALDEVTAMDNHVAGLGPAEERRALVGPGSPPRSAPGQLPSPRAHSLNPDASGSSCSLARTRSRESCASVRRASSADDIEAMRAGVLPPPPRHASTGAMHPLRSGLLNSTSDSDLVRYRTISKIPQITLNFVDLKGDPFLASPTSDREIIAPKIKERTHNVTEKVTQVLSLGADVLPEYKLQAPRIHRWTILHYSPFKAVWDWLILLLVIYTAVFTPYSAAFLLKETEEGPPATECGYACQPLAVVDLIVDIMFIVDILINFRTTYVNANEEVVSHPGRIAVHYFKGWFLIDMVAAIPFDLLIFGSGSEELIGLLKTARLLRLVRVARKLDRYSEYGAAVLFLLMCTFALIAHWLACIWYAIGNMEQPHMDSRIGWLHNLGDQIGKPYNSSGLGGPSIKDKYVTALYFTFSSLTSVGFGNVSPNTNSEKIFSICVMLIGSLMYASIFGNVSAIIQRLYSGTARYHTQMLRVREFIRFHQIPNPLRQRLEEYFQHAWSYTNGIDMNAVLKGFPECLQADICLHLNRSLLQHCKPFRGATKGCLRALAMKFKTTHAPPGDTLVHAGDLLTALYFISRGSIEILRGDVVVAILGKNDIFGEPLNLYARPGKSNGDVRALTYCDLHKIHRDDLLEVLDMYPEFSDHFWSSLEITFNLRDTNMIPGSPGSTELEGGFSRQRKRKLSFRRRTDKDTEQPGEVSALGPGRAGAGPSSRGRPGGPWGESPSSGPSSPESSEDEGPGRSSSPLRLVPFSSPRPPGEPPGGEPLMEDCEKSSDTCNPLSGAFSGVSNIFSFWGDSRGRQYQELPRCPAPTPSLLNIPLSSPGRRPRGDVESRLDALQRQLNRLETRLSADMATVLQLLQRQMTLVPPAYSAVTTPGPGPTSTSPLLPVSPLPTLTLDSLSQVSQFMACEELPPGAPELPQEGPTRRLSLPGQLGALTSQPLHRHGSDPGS

In the case of `[18F]c1ccc(CC2CCNCC2)cc1`, the Drug uptake in the data set on Rattus norvegicus [1] worked out at 0.542 % ID/g; in the data set on Intestine, 0.902 % ID/g; in the data set with Liver [2] it was 2.307 % ID/g; with Brain it was 0.395 % ID/g; with Kidney it was 1.206 % ID/g; in the data set on Thymus, 0.187 % ID/g. Moreover, the Drug uptake in data set [3] stood at 10.125 % ID/g; in the data set on Spleen it was 0.322 % ID/g; in the data set with Muscle tissue, 0.145 % ID/g; in data set [5], 0.052 % ID/g; in the data set on Rattus norvegicus [6] it was 2.312 % ID/g; in the data set on Heart, 0.135 % ID/g. Moreover, the Drug uptake turned out to be 0.507 % ID/g in the data set with Lung, 0.75 % ID/g in the data set with Bone and 0.285 % ID/g in the data set on Pancreas. The half-life (as a rule, how long it takes for the measured level to halve) in [4] came out at 10 min.
Turning to `Oc1ccc2[nH]c(CN3CCC(Cc4ccc(F)cc4)CC3)nc2c1`, the Stability result with Liver [7] and with Plasma [10] was “Stable” throughout. The IC50 (as a rule, the concentration needed to halve the response being measured) in data set [8] stood at 0.0473 µM; in data set [12], 0.62 µM. Besides, in data set [9], the inhibition (in general, the relative decrease from the control value, in per cent) was 10.5%. Moreover, in [11], the IP stood at 500 nM.
For the compound `O=C(Nc1ccc2[nH]c(O)nc2c1)C(=O)N1CCC(Cc2ccc(F)cc2)CC1`, in the data set on Mus musculus, the ED50 (in general, the midpoint of the dose-response relation) stood at 0.5 mg/kg. For the same compound, the IC50 in data set [13] stood at 0.005 µM.
In the case of `O=C(Nc1ccc2[nH]c(=O)sc2c1)C(=O)N1CCC(Cc2ccc(F)cc2)CC1`, the IC50 in data set [8] came to 0.84 µM. The inhibition in [9] is 13.2%.
On to `CS(=O)(=O)Nc1ccc2nc(CN3CCC(Cc4ccccc4)CC3)[nH]c2c1`, for which the IC50 in data set [8] worked out at 0.0503 µM; in data set [14], 0.0014 µM.
Regarding `O=C(Nc1ccc2[nH]c(=O)[nH]c2c1)C(=O)N1CCC(Cc2ccccc2)CC1`, the IC50 in data set [13] stood at 0.008 µM.
As to `O=C1Cc2cc(NC(=O)C(=O)N3CCC(Cc4ccc(F)cc4)CC3)ccc2N1`, the IC50 in data set [8] amounted to 0.83 µM. In data set [9], the inhibition turned out to be 14.5%.
For the compound `Fc1ccc(CC2CCNCC2)cc1`, the Stability result (in data set [15]; in the data set on Plasma [16]) was “Unstable” throughout.
On to `CC(C(O)c1ccc(O)cc1)N1CCC(Cc2ccccc2)CC1` (centres undefined), for which the inhibition in [9] came out at 22.3%.
